In article PMC9909794 (ACS Omega, 2023):

Columns and labels:
[1] = tested on: human dermal fibroblasts (HDFs); assay: Cell adhesion assay on peptide-BSA-coated plates, HDFs; type: cell-based; details: peptides conjugated at 0.125 μM and 1 μM; 5 × 10^3 cells/well; 1 h
In short: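 HDFs grown in DMEM with 10% FBS and penicillin/streptomycin, detached with 0.05% trypsin–EDTA, and suspended in 0.1% BSA/DMEM. Plates coated with Mal-BSA (10 μg/mL in water; 30 min, 37 °C), then Cys-PPP-spacer amide peptides in 100 mM HEPES pH 7 for 2 h. After 1 h adhesion, cells fixed and stained with crystal violet. Counts averaged over nine 0.77 mm2 fields; mean ± SE, three independent experiments.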

integrin αvβ5 = details: cited from earlier work
integrin αvβ3 = details: cited from earlier work

Substance | Effect of the X3 amino acid on cell adhesion activity, HDFs [1] | Affinity for integrin αvβ5 relative to linear RGD peptides (integrin αvβ5) | Affinity for integrin αvβ3 relative to linear RGD peptides (integrin αvβ3)
CPPP-RGDNYI | negligible | – | –
c(RGDf(NMe)V) [cilengitide] | – | much higher affinity | much higher affinity
CPPP-RGDNYP | negligible | – | –
